In ChEMBL document CHEMBL3425411, “Synthesis of β-Carboline-Based N-Heterocyclic Carbenes and Their Antiproliferative and Antimetastatic Activities against Human Breast Cancer Cells” (J Med Chem, 2015):
The source made the active and inactive calls. No cut-off for these calls is given here.

How the values were obtained:
[1] = target: Matrix metalloproteinase-9 (Homo sapiens) (UniProt P14780); assay: Inhibition of MMP-9 in human MDA-MB-231 cells at 1 to 7.5 uM after 24 hrs by gelatin zymographic method; format: cell-based
Sequence of Matrix metalloproteinase-9 (Homo sapiens) (P14780 whole entry): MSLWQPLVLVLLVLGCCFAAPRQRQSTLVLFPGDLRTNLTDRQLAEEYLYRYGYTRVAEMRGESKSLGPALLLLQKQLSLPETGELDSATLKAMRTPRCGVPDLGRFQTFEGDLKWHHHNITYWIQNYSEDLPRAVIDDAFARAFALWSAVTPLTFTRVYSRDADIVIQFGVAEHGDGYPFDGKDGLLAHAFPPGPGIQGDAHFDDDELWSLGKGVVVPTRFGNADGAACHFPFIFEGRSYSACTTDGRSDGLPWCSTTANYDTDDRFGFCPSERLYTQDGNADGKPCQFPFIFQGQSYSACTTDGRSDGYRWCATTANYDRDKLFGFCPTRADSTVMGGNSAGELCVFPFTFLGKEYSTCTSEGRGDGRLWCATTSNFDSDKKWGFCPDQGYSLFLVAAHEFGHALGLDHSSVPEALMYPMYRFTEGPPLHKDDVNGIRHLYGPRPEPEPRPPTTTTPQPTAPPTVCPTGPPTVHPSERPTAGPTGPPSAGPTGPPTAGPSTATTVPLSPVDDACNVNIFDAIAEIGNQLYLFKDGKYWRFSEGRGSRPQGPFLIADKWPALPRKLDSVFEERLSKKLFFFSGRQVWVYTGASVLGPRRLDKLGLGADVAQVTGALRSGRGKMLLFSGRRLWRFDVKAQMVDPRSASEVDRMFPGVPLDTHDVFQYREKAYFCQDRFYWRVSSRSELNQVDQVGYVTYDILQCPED
Procedure, shortened: (§1)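 MDA-MB-231 cells, 1 × 10⁵ per well, treated 24 h with 0, 1, 2.5, 5 or 7.5 μM. Conditioned medium centrifuged and equal protein loaded on 8% SDS–PAGE containing 0.1% gelatin, run at 80 V. Triton X-100 washes, then developed 20 h at 37 °C in Tris-HCl pH 7.5 with NaCl, CaCl₂ and ZnCl₂. Coomassie stain, then destain.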

[2] = target: MAP kinase p38 (Homo sapiens) (UniProt O15264+Q15759+Q16539+P53778); assay: Induction of p38 MAPK phosphorylation in human MDA-MB-231 cells at 7.5 to 10 uM after 24 hrs by Western blot analysis; format: cell-based
Procedure, shortened: (§2)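 MDA-MB-231 cells treated 24 h, then lysed in RIPA buffer. 40 μg protein run on 10–15% SDS–PAGE and transferred to PVDF. Blocked in 5% milk, probed overnight at 4 °C with primary antibodies (phospho- and total ERK1/2, JNK, p38, cleaved caspase-3), then HRP secondary. ECL detection with β-actin as loading control. Blots representative of three experiments.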

MDA-MB-231 [3] = assay: Cell cycle arrest in human MDA-MB-231 cells assessed as accumulation at G0/G1 phase at 10 uM after 24 hrs by propidium iodide staining-based flow cytometric analysis (reference value: 44.3 to 47.1%); format: functional
MDA-MB-231 [4] = assay: Downregulation of cyclin B expression in human MDA-MB-231 cells at 7.5 to 10 uM after 24 hrs by Western blot analysis; format: functional, cell-based
Procedure, shortened: (§3)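 Cells were treated for 24 h. Lysates were made in RIPA buffer, and 40 μg protein was resolved on 10–15% SDS-PAGE and transferred to PVDF. Membranes were blocked with 5% milk and probed overnight at 4 °C with primary antibodies, then HRP secondaries. Detection was by ECL with β-actin as loading control. Blots represent three independent experiments.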

MDA-MB-231 [5] = assay: Upregulation of cleaved caspase-3 expression in human MDA-MB-231 cells at 7.5 to 10 uM after 24 hrs by Western blot analysis; format: functional, cell-based; procedure, shortened: as §2
MDA-MB-231 [6] = assay: Downregulation of survivin expression in human MDA-MB-231 cells at 7.5 to 10 uM after 24 hrs by Western blot analysis; format: functional, cell-based; procedure, shortened: as §3
MDA-MB-231 [7] = assay: Downregulation of Bcl-XL expression in human MDA-MB-231 cells at 7.5 to 10 uM after 24 hrs by Western blot analysis; format: functional, cell-based; procedure, shortened: as §3
[8] = target: Mitogen-activated protein kinase; ERK1/ERK2 (Homo sapiens) (UniProt P27361+P28482); assay: Inhibition of ERK1/2 phosphorylation in human MDA-MB-231 cells at 7.5 to 10 uM after 24 hrs by Western blot analysis; format: cell-based; procedure, shortened: as §2
Sequence of Mitogen-activated protein kinase; ERK1/ERK2 (Homo sapiens) (P27361 whole entry, looked up): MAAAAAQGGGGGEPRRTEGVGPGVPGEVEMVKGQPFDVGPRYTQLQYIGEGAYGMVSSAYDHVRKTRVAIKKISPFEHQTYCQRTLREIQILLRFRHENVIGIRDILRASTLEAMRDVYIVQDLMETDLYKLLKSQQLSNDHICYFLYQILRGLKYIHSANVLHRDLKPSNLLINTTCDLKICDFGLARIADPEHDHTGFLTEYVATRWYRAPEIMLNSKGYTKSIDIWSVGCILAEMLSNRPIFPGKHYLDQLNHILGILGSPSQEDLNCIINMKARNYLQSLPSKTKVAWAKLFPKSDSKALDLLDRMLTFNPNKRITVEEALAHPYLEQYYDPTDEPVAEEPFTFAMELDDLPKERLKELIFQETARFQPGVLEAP
Sequence of Mitogen-activated protein kinase; ERK1/ERK2 (Homo sapiens) (P28482 whole entry, looked up): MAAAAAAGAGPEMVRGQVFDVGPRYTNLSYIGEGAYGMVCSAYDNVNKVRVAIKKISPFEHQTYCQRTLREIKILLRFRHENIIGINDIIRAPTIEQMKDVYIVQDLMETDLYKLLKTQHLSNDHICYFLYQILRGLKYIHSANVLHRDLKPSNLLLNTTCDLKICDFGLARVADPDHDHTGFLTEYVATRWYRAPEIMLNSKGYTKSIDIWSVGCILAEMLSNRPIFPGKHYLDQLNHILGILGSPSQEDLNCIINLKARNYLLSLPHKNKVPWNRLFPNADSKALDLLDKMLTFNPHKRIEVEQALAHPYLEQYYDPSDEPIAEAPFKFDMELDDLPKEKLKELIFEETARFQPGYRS

MDA-MB-231 [9] = assay: Antiinvasive activity against human MDA-MB-231 cells at 2.5 uM after 48 hrs by transwell assay; format: functional, cell-based
Procedure, shortened: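 Matrigel (growth factor reduced, diluted in serum-free medium) coated on 8 μm pore polycarbonate transwell membranes, set 2 h at 37 °C. 30 000 cells/well seeded in RPMI-1640 with 1% FBS plus compound; lower chamber had 10% FBS as chemoattractant. After 48 h, non-invaded cells were swabbed off and invaded cells were methanol-fixed and stained with 0.1% crystal violet. At least 10 random fields were counted and expressed versus control.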

MDA-MB-231 [10] = assay: Induction of apoptosis in human MDA-MB-231 cells assessed as early apoptotic cells at 12.5 uM after 24 hrs by annexin V-propidium iodide/Alexa Fluor 488 staining-based flow cytometric analysis (reference value: 4.05 to 4.68%); format: functional
MDA-MB-231 [11] = assay: Downregulation of Bcl-2 expression in human MDA-MB-231 cells at 7.5 to 10 uM after 24 hrs by Western blot analysis; format: functional, cell-based; procedure, shortened: as §3
MDA-MB-231 [12] = assay: Downregulation of CDC25C expression in human MDA-MB-231 cells at 7.5 to 10 uM after 24 hrs by Western blot analysis; format: functional, cell-based; procedure, shortened: as §3
MDA-MB-231 [13] = assay: Cell cycle arrest in human MDA-MB-231 cells assessed as accumulation at G2/M phase at 10 uM after 24 hrs by propidium iodide staining-based flow cytometric analysis (reference value: 18.2 to 23.1%); format: functional
MDA-MB-231 [14] = assay: Antimigratory activity against human MDA-MB-231 cells at 1 to 7.5 uM after 12 to 24 hrs by wound healing assay; format: functional, cell-based
Procedure, shortened: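 2 × 10⁵ cells were plated in six-well plates and scratched with a 200 μL tip. Debris was removed, then cells were treated (0, 1, 2.5, 5, 7.5 μM; or 0–5 μM). The wound was photographed at 0, 12 and 24 h under 100× phase contrast. Area was measured as percent wound closure versus control. Three independent experiments, mean ± SEM.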

MDA-MB-231 [15] = assay: Induction of apoptosis in human MDA-MB-231 cells assessed as PARP cleavage at 7.5 to 10 uM after 24 hrs by Western blot analysis; format: functional, cell-based; procedure, shortened: as §3
[16] = target: c-Jun N-terminal kinase, JNK (Homo sapiens) (UniProt P45983+P53779+P45984); assay: Inhibition of SAPK/JNK phosphorylation in human MDA-MB-231 cells at 7.5 to 10 uM after 24 hrs by Western blot analysis; format: cell-based; procedure, shortened: as §2
[17] = target: 72 kDa type IV collagenase (Homo sapiens) (UniProt P08253); assay: Inhibition of MMP-2 in human MDA-MB-231 cells at 1 to 7.5 uM after 24 hrs by gelatin zymographic method; format: cell-based; procedure, shortened: as §1
Sequence of 72 kDa type IV collagenase (Homo sapiens) (P08253 110-660 limits assumed): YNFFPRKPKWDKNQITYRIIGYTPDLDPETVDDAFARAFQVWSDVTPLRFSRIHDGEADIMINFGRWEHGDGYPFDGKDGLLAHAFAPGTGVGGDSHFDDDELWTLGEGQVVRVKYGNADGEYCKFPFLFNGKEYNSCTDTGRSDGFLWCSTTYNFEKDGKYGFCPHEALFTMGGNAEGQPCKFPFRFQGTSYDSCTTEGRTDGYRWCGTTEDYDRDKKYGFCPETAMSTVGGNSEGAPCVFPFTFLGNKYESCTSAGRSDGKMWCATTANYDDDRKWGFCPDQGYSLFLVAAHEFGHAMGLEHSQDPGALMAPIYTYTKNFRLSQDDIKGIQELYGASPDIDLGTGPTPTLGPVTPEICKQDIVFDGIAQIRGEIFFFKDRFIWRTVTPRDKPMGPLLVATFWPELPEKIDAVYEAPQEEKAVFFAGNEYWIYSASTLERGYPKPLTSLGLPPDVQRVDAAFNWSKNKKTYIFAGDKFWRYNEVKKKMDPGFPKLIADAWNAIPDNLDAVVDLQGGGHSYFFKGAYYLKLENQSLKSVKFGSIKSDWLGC

MDA-MB-231 [18] = assay: Induction of apoptosis in human MDA-MB-231 cells assessed as early apoptotic cells at 10 uM after 24 hrs by annexin V-propidium iodide/Alexa Fluor 488 staining-based flow cytometric analysis (reference value: 4.05 to 4.68%); format: functional
MDA-MB-231 [19] = assay: Cell cycle arrest in human MDA-MB-231 cells assessed as accumulation at S phase at 10 uM after 24 hrs by propidium iodide staining-based flow cytometric analysis (reference value: 32.5 to 34.7%); format: functional
MDA-MB-231 [20] = assay: Induction of apoptosis in human MDA-MB-231 cells assessed as late apoptotic cells at 12.5 uM after 24 hrs by annexin V-propidium iodide/Alexa Fluor 488 staining-based flow cytometric analysis (reference value: 2.08 to 3.78%); format: functional
Procedure, shortened: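 MDA-MB-231 cells, about 2 × 10⁵ per well, seeded in triplicate and treated for 24 h in RPMI-1640 with 10% FBS. Stained with Alexa Fluor 488 annexin V and propidium iodide, then read by flow cytometry. AV+/PI+ events were counted as late apoptotic and reported as percentage of cells relative to control. Three independent experiments, mean ± SEM.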

MDA-MB-231 [21] = assay: Cell cycle arrest in human MDA-MB-231 cells assessed as accumulation at G0/G1 phase at 2.5 uM after 24 hrs by propidium iodide staining-based flow cytometric analysis (reference value: 44.3 to 47.1%); format: functional
MDA-MB-231 [22] = assay: Downregulation of CDK1 expression in human MDA-MB-231 cells at 7.5 to 10 uM after 24 hrs by Western blot analysis; format: functional, cell-based; procedure, shortened: as §3

| inhibition [1] | Activity [2] | inhibition [8] | inhibition [16] | inhibition [17] | Structure (SMILES) | Activity (MDA-MB-231 [3]) [%] | Activity (MDA-MB-231 [4]) | Activity (MDA-MB-231 [5]) | Activity (MDA-MB-231 [6]) | Activity (MDA-MB-231 [7]) | Activity (MDA-MB-231 [9]) | Activity (MDA-MB-231 [10]) [%] | Activity (MDA-MB-231 [11]) | Activity (MDA-MB-231 [12]) | Activity (MDA-MB-231 [13]) [%] | Activity (MDA-MB-231 [14]) | Activity (MDA-MB-231 [15]) | Activity (MDA-MB-231 [18]) [%] | Activity (MDA-MB-231 [19]) [%] | Activity (MDA-MB-231 [21]) [%] | also measured |
| --- | --- | --- | --- | --- | --- | --- | --- | --- | --- | --- | --- | --- | --- | --- | --- | --- | --- | --- | --- | --- | --- |
| Active | Active | Active | Active | Active | COC(=O)c1cc2c3ccccc3[nH]c2c2cn(-c3ccc(C)cc3Br)c[n+]12.[Cl-] | 35.3 | Active | Active | Active | Active | Active | 64.96 | Active | Active | 38.2 | Active | Active | 55.63 | 26.3 | 56.8 | Activity (MDA-MB-231 [20]): 17.42%; Activity (MDA-MB-231 [22]): Active |
| Active | Active | Active | Active | Active | COC(=O)c1cc2c3ccccc3[nH]c2c2cn(-c3ccc(C(F)(F)F)cc3)c[n+]12.[Cl-] | 31.1 | Active | Active | Active | Active | Active | 31.17 | Active | Active | 39 | Active | Active | 14.3 | 29.7 | 50.4 | Activity (MDA-MB-231 [20]): 13.43%; Activity (MDA-MB-231 [22]): Active |
| – | – | – | – | – | COC(=O)c1cc2c3ccccc3[nH]c2c2cn(-c3ccc(F)cc3Cl)c[n+]12.[Cl-] | – | – | – | – | – | – | – | – | – | – | – | – | 14.4 | – | 46.7 | – |
